Test results reported in paper PMC6525002 (Cancer Management and Research, 2019).
Values joined by “and” are separate entries in the source; they are usually repeats but may differ in a detail not shown here. Equal entries are not always repeated.

How the values were obtained:
[1] = Phase Ib pharmacokinetics, single dose; type: in vivo, human
Method in brief: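 Blood collected on Day 1 at 0.05 h before the first oral dose and 0.5, 1, 1.5, 2, 4, 6, 8, 10, 12 and 24 h after. Test compound quantified by LC-MS using multiple reaction monitoring, LLOQ 1 ng/mL. Cmax, AUC, CL, t1/2 and related parameters were derived from individual concentration-time profiles and summarised descriptively.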

patients = assay: Ongoing study exploring higher simotinib doses; type: in vivo, human; settings: 800 mg, 3 patients
[2] = system: other investigated kinases; settings: in vitro; cited from earlier work
EGFR = settings: read-out: half maximal inhibitory concentration on EGFR; in vitro; cited from earlier work
[3] = system: advanced NSCLC with EGFR gene mutations; assay: Phase Ib clinical antitumor activity; type: in vivo, human
EGFR phosphorylation = settings: in vivo, preclinical; cited from earlier work
[4] = Phase Ib pharmacokinetics, multi-dosing; type: in vivo, human
Method in brief: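 Oral test compound, flat doses twice daily for 28 days. Plasma sampled before the first daily dose on Days 8, 9, 10, 22 and 29. On Day 15, sampling ran 0.05 h predose and 0.5, 1, 1.5, 2, 4, 6, 8, 10 and 12 h post-dose. Assay by LC-MS with multiple reaction monitoring, LLOQ 1 ng/mL. Parameters were calculated from individual concentration-time profiles.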

human A431 tumor cells = settings: in vitro, cells with high expression of EGFR; cited from earlier work
[5] = 12 healthy volunteers, cited from earlier work
[6] = single dose 100 mg, N=2, mean ± SD
[7] = single dose 200 mg, N=3, mean ± SD
[8] = single dose 300 mg, N=3, mean ± SD
[9] = single dose 400 mg, N=15, mean ± SD
[10] = single dose 500 mg, N=12, mean ± SD
[11] = single dose 650 mg, N=6, mean ± SD
[12] = multi-dosing 100 mg twice daily, N=2
[13] = multi-dosing 100 mg twice daily, N=2, mean±SD
[14] = multi-dosing 200 mg twice daily, N=3, mean±SD
[15] = multi-dosing 300 mg twice daily, N=3, mean±SD
[16] = multi-dosing 400 mg twice daily, N=15, mean±SD
[17] = multi-dosing 500 mg twice daily, N=12, mean±SD
[18] = multi-dosing 650 mg twice daily, N=6, mean±SD

simotinib
bioavailability ([1]; orally administered): good bioavailability
Tmax ([1]; single dose 100 mg, N=2): 1.8 (1.5–2.0) h
AUC0-last [1, 6]: 405.6 ± 94.8 ng·h/mL
AUC0-∞ [1, 6]: 466.2 ± 129.9 ng·h/mL
CL [1, 6]: 223.1 ± 62.2 L/h
Cmax [1, 6]: 56.5 ± 18.2 ng/mL
T1/2 [1, 6]: 5.3 ± 0.3 h
Vd [1, 6]: 1,704.0±385.8 L
Tmax ([1]; single dose 200 mg, N=3): 2.0 (2.0–2.0) h
AUC0-last [1, 7]: 2,339.6±479.9 ng•hr/mL
AUC0-∞ [1, 7]: 2,955.0±564.0 ng•hr/mL
CL [1, 7]: 68.9 ± 13.2 L/h
Cmax [1, 7]: 333.0 ± 35.4 ng/mL
T1/2 [1, 7]: 12.2 ± 3.5 h
Vd [1, 7]: 1,250.1±579.7 L
Tmax ([1]; single dose 300 mg, N=3): 1.5 (1.5–2.0) h
AUC0-last [1, 8]: 2,814.0±764.5 ng•hr/mL
AUC0-∞ [1, 8]: 3,243.8±776.1 ng•hr/mL
CL [1, 8]: 95.2 ± 22.8 L/h
Cmax [1, 8]: 552.5 ± 388.2 ng/mL
T1/2 [1, 8]: 9.2 ± 1.0 h
Vd [1, 8]: 1,286.1±438.6 L
Tmax ([1]; single dose 400 mg, N=15): 2.0 (1.0–8.0) h
AUC0-last [1, 9]: 3,581.9±1,868.5 ng•hr/mL
AUC0-∞ [1, 9]: 4,962.1±3,141.7 ng•hr/mL
CL [1, 9]: 127.4 ± 117.6 L/h
Cmax [1, 9]: 566.4 ± 372.0 ng/mL
T1/2 [1, 9]: 13.3 ± 6.3 h
Vd [1, 9]: 2,097.2±1,506.8 L
Tmax ([1]; single dose 500 mg, N=12): 1.8 (0.5–4.0) h
AUC0-last [1, 10]: 3,791.0±2,741.1 ng•hr/mL
AUC0-∞ [1, 10]: 6,483.8±5,008.4 ng•hr/mL
CL [1, 10]: 200.5 ± 300.1 L/h
Cmax [1, 10]: 514.5 ± 316.4 ng/mL
T1/2 [1, 10]: 28.0 ± 33.8 h
Vd [1, 10]: 7,166.6±12,246.1 L
Tmax ([1]; single dose 650 mg, N=6): 2.0 (1.0–6.0) h
AUC0-last [1, 11]: 4,652.1±3,442.1 ng•hr/mL
AUC0-∞ [1, 11]: 7,648.4±3,028.7 ng•hr/mL
CL [1, 11]: 97.7 ± 39.2 L/h
Cmax [1, 11]: 828.5 ± 849.0 ng/mL
T1/2 [1, 11]: 29.7 ± 32.2 h
Vd [1, 11]: 3,873.8±3,378.1 L
time to Cmax, range over doses ([1]; single dose, all doses): 1.5 to 2.0 h
bradycardia (patients): 1 patient
decreased blood pressure of <90/60 mmHg (patients): occurred in all patients
dose reduction due to cardiovascular events (patients): 1 patient
activity on other investigated kinases [2]: no significant activity
IC50 (EGFR): 19.9 nM
deaths during the whole study ([3]; 100 mg group): 2 deaths
deaths during the whole study ([3]; 200 mg group): 3 deaths
deaths during the whole study ([3]; 300 mg group): 1 deaths
deaths during the whole study ([3]; 400 mg group): 1 deaths
partial response in patients with brain metastases ([3]; 500 mg, 12 patients): 16.7% and 16%
partial response in patients with brain metastases ([3]; 650 mg, 6 patients): 50%
stable disease as best response ([3]; 41 patients, RECIST 1.1): 46.3%
deaths during the whole study (treatment phase and follow-up period) ([3]; all doses): 7 deaths
survival rate at 1-year ([3]; all doses): 88.2%
median PFS ([3]; all doses, Kaplan–Meier, 95%CI 4.7, 12.1): 9.9 months
median OS ([3]; all doses, Kaplan–Meier, 95%CI 12.3, 22.5): 14.6 months
patients with brain metastases who achieved partial response on these metastases ([3]; of the 18 patients with brain metastases): 5 patients
antitumor activity in nude xenograft model (EGFR phosphorylation): inhibiting EGFR phosphorylation
T1/2, range over doses ([4]; 200–650 mg doses): 8 to 13 h
AUC0-∞ [4, 12]: 956.9 ng·h/mL
CL [4, 12]: 148.5 L/h
T1/2 [4, 12]: 6.2 h
Tmax [4, 12]: 1.0(0–2.0) h
Vd [4, 12]: 1323.3 L
AUC0-last [4, 13]: 920.4 ± 349.2 ng·h/mL
Cavg [4, 13]: 76.7 ± 29.1 ng/mL
Cmax [4, 13]: 130.3 ± 70.3 ng/mL
Cmin [4, 13]: 54.5 ± 32.1 ng/mL
Tmax ([4]; multi-dosing 200 mg twice daily, N=3): 4.0 (2.0–4.0) h
AUC0-last [4, 14]: 3,940.9±2,689.0 ng•hr/mL
AUC0-∞ [4, 14]: 6,571.6±3,241.2 ng•hr/mL
CL [4, 14]: 66.1 ± 45.1 L/h
Cavg [4, 14]: 328.4 ± 224.1 ng/mL
Cmax [4, 14]: 447.0 ± 258.8 ng/mL
Cmin [4, 14]: 207.0 ± 152.7 ng/mL
T1/2 [4, 14]: 9.6 ± 4.2 h
Vd [4, 14]: 1,050.0±1,020.6 L
Tmax ([4]; multi-dosing 300 mg twice daily, N=3): 1.5 (1.0–2.0) h
AUC0-last [4, 15]: 6,013.9±3,058.1 ng•hr/mL
AUC0-∞ [4, 15]: 9,728.6±1,648.2 ng•hr/mL
CL [4, 15]: 57.3 ± 29.1 L/h
Cavg [4, 15]: 501.2 ± 254.8 ng/mL
Cmax [4, 15]: 1,519.0±1,132.8 ng/mL
Cmin [4, 15]: 288.0 ± 117.4 ng/mL
T1/2 [4, 15]: 10.4 ± 7.8 h
Vd [4, 15]: 1,019.6±1,077.5 L
Tmax ([4]; multi-dosing 400 mg twice daily, N=15): 2.0 (0–8.0) h
AUC0-last [4, 16]: 5,245.7±2,194.4 ng•hr/mL
AUC0-∞ [4, 16]: 10,577.7±5,867.6 ng•hr/mL
CL [4, 16]: 99.5 ± 70.4 L/h
Cavg [4, 16]: 437.1 ± 182.9 ng/mL
Cmax [4, 16]: 767.9 ± 338.1 ng/mL
Cmin [4, 16]: 251.6 ± 127.0 ng/mL
T1/2 [4, 16]: 13.0 ± 11.8 h
Vd [4, 16]: 2,000.6±3,169.6 L
Tmax ([4]; multi-dosing 500 mg twice daily, N=12): 1.8 (1.0–6.0) h
AUC0-last [4, 17]: 7,819.8±1,942.3 ng•hr/mL
AUC0-∞ [4, 17]: 12,780.6±3,894.7 ng•hr/mL
CL [4, 17]: 67.7 ± 17.2 L/h
Cavg [4, 17]: 651.6 ± 161.9 ng/mL
Cmax [4, 17]: 1,396.0±534.8 ng/mL
Cmin [4, 17]: 378.3 ± 132.0 ng/mL
T1/2 [4, 17]: 8.4 ± 2.8 h
Vd [4, 17]: 811.3 ± 326.9 L
Tmax ([4]; multi-dosing 650 mg twice daily, N=6): 2.0 (1.5–8) h
AUC0-last [4, 18]: 4,615.7±1,599.7 ng•hr/mL
AUC0-∞ [4, 18]: 8,193.3±3,211.2 ng•hr/mL
CL [4, 18]: 156.3 ± 55.6 L/h
Cavg [4, 18]: 384.6 ± 133.3 ng/mL
Cmax [4, 18]: 650.8 ± 234.7 ng/mL
Cmin [4, 18]: 214.3 ± 84.8 ng/mL
T1/2 [4, 18]: 9.2 ± 1.9 h
Vd [4, 18]: 2,021.8±635.7 L
time to maximum concentration, range over doses ([4]; multiple dosing, 300, 400, 500, and 650 mg doses): 1.5 to 2.0 h
inhibition of growth of human A431 tumor cells (human A431 tumor cells): inhibits in a dose-dependent manner
average clearance (CL) T1/2 ([5]; dose range 25–500 mg): 8 to 12 h
tolerability ([5]; phase Ia): well tolerated
